Here are results for two compounds from paper PMC6407750 (Targeted Oncology, 2019).

Where two headings read alike, the source gives them in different places.

What is called Cmax is the peak of the concentration-time curve. The term half-life denotes the time needed for the level to fall by half in the phase considered. The term AUC(0-inf) denotes the area under the concentration-time curve extrapolated to infinity. High values mean more exposure, low ones less exposure. A word on the Tmax: it is the time from dosing to the highest level.

Data set [1] is classed as in vivo, human. The settings on record: for AUC(0-inf): AUC0–∞,obs; for Tmax: median [range]. A digest of the protocol:
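Sixteen advanced solid tumour patients were enrolled. Each received a single oral 200 mg tablet after an overnight fast, either with ~240 mL water or directly after a ~950 kcal high-fat breakfast eaten within 30 min. No food was given for 4 h. Order was randomized, with a 7-day washout. Plasma was sampled predose and 0.5–48 h and measured by LC–MS/MS (detection limit 1 nM). Parameters were derived by non-compartmental analysis, with adjusted geometric mean ratios and 90% CI.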

The format of data set [2] is in vivo, human. The settings on record: single 200 mg dose; for AUC(0-inf) / Cmax / half-life: human, plasma, oral, 200 mg; for AUC(0-inf): AUC0–∞,obs; for AUC(0-inf) / Cmax: adjusted geometric mean; for half-life: t½, geometric mean [coefficient of variation (%)]. A digest of the protocol:
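Sixteen advanced solid tumour patients, fasted overnight and for 4 h post-dose, received 200 mg as an intact tablet or as the uncrushed tablet shaken to full dispersion in 20 mL of sucralose 4 mg/mL, menthol 2 mg/mL and benzoic acid 1 mg/mL, undiluted. Order was randomized, with a 7-day washout. Plasma was sampled predose to 48 h by LC–MS/MS. Analysis was non-compartmental, with adjusted geometric mean ratios and 90% CI.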

The conditions of data set [3]: single dose, primarily Caucasian subjects, fasted state; cited from earlier work.
The conditions of data set [4]: administered with food compared to a fasted state; cited from earlier work.
The mark [5] stands for this setting: single 200 mg tablet, fed versus fasted.

As to `COc1cc(C(=O)NC2CCN(C)CC2)c(F)cc1Nc1ncc(C(F)(F)F)c(Oc2cccc3c2C(=O)N(C)C3)n1` [BI 853520], the t½ in data set [1] (fasted, single 200 mg tablet, geometric mean [coefficient of variation (%)], n=15) is on record as 18.0 (22.6) h. For the same compound, the Cmax in data set [1] (fed, single 200 mg tablet, plasma, adjusted geometric mean) is 1640 nM. Further, in data set [1] (human, plasma, oral, 200 mg), the Cmax came to 1870 nM and the half-life was 18 h. In data set [1] (human, plasma, oral, 200 mg, fasted, single 200 mg tablet, adjusted geometric mean), this compound registered an AUC(0-inf) of 39.9 µM·h. In addition, the AUC(0-inf) in data set [1] (human, plasma, oral, 200 mg, fed, single 200 mg tablet, adjusted geometric mean) was 39.2 µM·h. For the same compound, the Tmax in data set [1] (human, plasma, oral, 200 mg, fasted, single 200 mg tablet, n=15) worked out at 3 h. The time of peak concentration (Tmax) in data set [1] (human, plasma, oral, 200 mg, fed (high-calorie meal), single 200 mg tablet, n=15) was determined as 4 h. The “tmax and t½ after a high-calorie meal compared with fasted patients” value in data set [1] (single 200 mg tablet) is “not different”. In data set [1] (setting [5]), the “AUC0-tz adjusted GMR (90% CI) [fed/fasted]” value is given as 92.46 (74.24–115.16) %, the “AUC0–∞,obs adjusted GMR (90% CI) [fed/fasted]” value was 98.17 (78.53–122.74) % and the “Cmax adjusted GMR (90% CI) [fed/fasted]” value is 87.34 (71.04–107.38) %. Further, in data set [2] (liquid dispersion, fasted), the AUC(0-inf) came out at 31.5 µM·h, the Cmax came out at 1610 nM and the half-life is 18.4 h. In data set [2] (tablet, fasted), the AUC(0-inf) is 32 µM·h, the Cmax turned out to be 1720 nM and the half-life is 19.5 h. In data set [2] (fasted), the “AUC0-tz adjusted GMR (90% CI) [tablet/liquid]” value is 99.98 (92.28–108.33) %, the “AUC0–∞,obs adjusted GMR (90% CI) [tablet/liquid]” value is given as 101.65 (93.57–110.42) % and the “Cmax adjusted GMR (90% CI) [tablet/liquid]” value is recorded as 107.15 (98.79–116.22) %. Also, the “tmax and t½, effect of dispersing in a liquid” value in data set [2] (liquid dispersion vs tablet) is “not affected”. In addition, the “observed terminal half-life (t½)” value in data set [3] is recorded as 19 h.

In the case of `C[C@]12CC[C@H](O)CC1=CC[C@@H]1[C@@H]2CC[C@]2(C)C(c3cccnc3)=CC[C@@H]12` [abiraterone], the “increase in the area under the plasma concentration–time curve (AUC)” value in data set [4] is 1000%.
